Source: ChEMBL document CHEMBL3588803, “Design, synthesis and pharmacology of 1,1-bistrifluoromethylcarbinol derivatives as liver X receptor β-selective agonists” (Bioorg Med Chem Lett, 2015)

Legend:
Hamster [1] = test: Increase in ABCG5 gene expression in Bio F1B hamster intestine at 30 mg/kg, po; format: functional, Cricetinae
How it was run: (§1)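 Bio F1B hamsters were fed a high-fat, high-cholesterol diet and dosed orally. Gene expression was measured in intestine (ABCA1, ABCG5, ABCG8) and in peripheral blood (ABCA1).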

Hamster [2] = test: Hypolipidemic effect in Bio F1B hamster fed with high fat and cholesterol diet assessed as HDL-cholesterol level at 10 mg/kg, po relative to control; format: functional, Cricetinae
[3] = Plasma concentration in CE-2 chow diet-fed golden Syrian hamster at 100 mg/kg, po after 3 hrs by HPLC-LC-MS/MS method; format: ADME, organism-based, Mesocricetus auratus
How it was run: (§2)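 Hamsters on chow diet received a single oral dose of 100 mg/kg. Heparin plasma was drawn from a forearm vein at 0.5, 1, 2, 3, 4, 6, 8, 10 and 24 h after dosing. Concentrations of parent drug and its carboxylic acid metabolite were measured in plasma.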

Syrian golden hamster = test: Drug metabolism in CE-2 chow diet-fed golden Syrian hamster assessed as 4-(4-(1,1,1,3,3,3-Hexafluoro-2-hydroxypropan-2-yl)-2,6-di-n-propylphenoxy)-butanoic acid formation at 100 mg/kg, po after 0.5 to 24 hrs by HPLC-LC-MS/MS method; format: ADME, organism-based, Mesocricetus auratus; conditions: in vivo; how it was run: as §2
[4] = Plasma concentration in CE-2 chow diet-fed golden Syrian hamster assessed as 4-(4-(1,1,1,3,3,3-Hexafluoro-2-hydroxypropan-2-yl)-2,6-di-n-propylphenoxy)-butanoic acid level at 100 mg/kg, po after 24 hrs by HPLC-LC-MS/MS method; format: ADME, organism-based, Mesocricetus auratus; conditions: in vivo; how it was run: as §2
[5] = Plasma concentration in CE-2 chow diet-fed golden Syrian hamster at 100 mg/kg, po after 0.5 hrs by HPLC-LC-MS/MS method; format: ADME, organism-based, Mesocricetus auratus; how it was run: as §2
[6] = Plasma concentration in CE-2 chow diet-fed golden Syrian hamster at 100 mg/kg, po after 1 hr by HPLC-LC-MS/MS method; format: ADME, organism-based, Mesocricetus auratus; how it was run: as §2
Hamster [7] = test: Hypolipidemic effect in Bio F1B hamster fed with high fat and cholesterol diet assessed as LDL-cholesterol level at 100 mg/kg, po relative to control; format: functional, Cricetinae
Hamster [8] = test: Hypolipidemic effect in Bio F1B hamster fed with high fat and cholesterol diet assessed as LDL-cholesterol level at 30 mg/kg, po relative to control; format: functional, Cricetinae
Hamster [9] = test: Increase in ABCG8 gene expression in Bio F1B hamster intestine at 10 mg/kg, po; format: functional, Cricetinae
Hamster [10] = test: Hypolipidemic effect in Bio F1B hamster fed with high fat and cholesterol diet assessed as lipid-accumulation area in aortic arch at 30 mg/kg, po relative to control; format: functional, Cricetinae
[11] = Plasma concentration in CE-2 chow diet-fed golden Syrian hamster assessed as 4-(4-(1,1,1,3,3,3-Hexafluoro-2-hydroxypropan-2-yl)-2,6-di-n-propylphenoxy)-butanoic acid level at 100 mg/kg, po after 8 hrs by HPLC-LC-MS/MS method; format: ADME, organism-based, Mesocricetus auratus; conditions: in vivo; how it was run: as §2
Hamster [12] = test: Effect in lipid profiles in Bio F1B hamster fed with high fat and cholesterol diet assessed as triglyceride level at 100 mg/kg, po relative to control; format: organism-based; conditions: cricetinae, in vivo
Hamster [13] = test: Effect in lipid profiles in Bio F1B hamster fed with high fat and cholesterol diet assessed as triglyceride level at 30 mg/kg, po relative to control; format: organism-based; conditions: cricetinae, in vivo
Hamster [14] = test: Increase in ABCA1 gene expression in Bio F1B hamster peripheral blood at 30 mg/kg, po; format: functional, Cricetinae; how it was run: as §1
Hamster [15] = test: Increase in ABCA1 gene expression in Bio F1B hamster peripheral blood at 10 mg/kg, po; format: functional, Cricetinae
[16] = Plasma concentration in CE-2 chow diet-fed golden Syrian hamster assessed as 4-(4-(1,1,1,3,3,3-Hexafluoro-2-hydroxypropan-2-yl)-2,6-di-n-propylphenoxy)-butanoic acid level at 100 mg/kg, po after 2 hrs by HPLC-LC-MS/MS method; format: ADME, organism-based, Mesocricetus auratus; conditions: in vivo; how it was run: as §2
[17] = Plasma concentration in CE-2 chow diet-fed golden Syrian hamster at 100 mg/kg, po after 4 hrs by HPLC-LC-MS/MS method; format: ADME, organism-based, Mesocricetus auratus; how it was run: as §2
[18] = Plasma concentration in CE-2 chow diet-fed golden Syrian hamster assessed as 4-(4-(1,1,1,3,3,3-Hexafluoro-2-hydroxypropan-2-yl)-2,6-di-n-propylphenoxy)-butanoic acid level at 100 mg/kg, po after 4 hrs by HPLC-LC-MS/MS method; format: ADME, organism-based, Mesocricetus auratus; conditions: in vivo; how it was run: as §2
Hamster [19] = test: Increase in ABCG8 gene expression in Bio F1B hamster intestine at 100 mg/kg, po; format: functional, Cricetinae; how it was run: as §1
[20] = Plasma concentration in CE-2 chow diet-fed golden Syrian hamster assessed as 4-(4-(1,1,1,3,3,3-Hexafluoro-2-hydroxypropan-2-yl)-2,6-di-n-propylphenoxy)-butanoic acid level at 100 mg/kg, po after 3 hrs by HPLC-LC-MS/MS method; format: ADME, organism-based, Mesocricetus auratus; conditions: in vivo; how it was run: as §2
[21] = Plasma concentration in CE-2 chow diet-fed golden Syrian hamster assessed as 4-(4-(1,1,1,3,3,3-Hexafluoro-2-hydroxypropan-2-yl)-2,6-di-n-propylphenoxy)-butanoic acid level at 100 mg/kg, po after 10 hrs by HPLC-LC-MS/MS method; format: ADME, organism-based, Mesocricetus auratus; conditions: in vivo; how it was run: as §2
[22] = Plasma concentration in CE-2 chow diet-fed golden Syrian hamster assessed as 4-(4-(1,1,1,3,3,3-Hexafluoro-2-hydroxypropan-2-yl)-2,6-di-n-propylphenoxy)-butanoic acid level at 100 mg/kg, po after 0.5 hrs by HPLC-LC-MS/MS method; format: ADME, organism-based, Mesocricetus auratus; conditions: in vivo; how it was run: as §2
[23] = Plasma concentration in CE-2 chow diet-fed golden Syrian hamster at 100 mg/kg, po after 6 hrs by HPLC-LC-MS/MS method; format: ADME, organism-based, Mesocricetus auratus; how it was run: as §2
Hamster [24] = test: Increase in ABCA1 gene expression in Bio F1B hamster intestine at 100 mg/kg, po; format: functional, Cricetinae; how it was run: as §1
Hamster [25] = test: Increase in ABCG5 gene expression in Bio F1B hamster intestine at 100 mg/kg, po; format: functional, Cricetinae; how it was run: as §1
Hamster [26] = test: Effect in lipid profiles in Bio F1B hamster fed with high fat and cholesterol diet assessed as triglyceride level at 10 mg/kg, po relative to control; format: organism-based; conditions: cricetinae, in vivo
Hamster [27] = test: Increase in ABCG8 gene expression in Bio F1B hamster intestine at 30 mg/kg, po; format: functional, Cricetinae; how it was run: as §1
Hamster [28] = test: Hypolipidemic effect in Bio F1B hamster fed with high fat and cholesterol diet assessed as total cholesterol level at 30 mg/kg, po relative to control; format: functional, Cricetinae
[29] = Plasma concentration in CE-2 chow diet-fed golden Syrian hamster at 100 mg/kg, po after 10 hrs by HPLC-LC-MS/MS method; format: ADME, organism-based, Mesocricetus auratus; how it was run: as §2
[30] = Plasma concentration in CE-2 chow diet-fed golden Syrian hamster at 100 mg/kg, po after 8 hrs by HPLC-LC-MS/MS method; format: ADME, organism-based, Mesocricetus auratus; how it was run: as §2
Hamster [31] = test: Hypolipidemic effect in Bio F1B hamster fed with high fat and cholesterol diet assessed as total cholesterol level at 10 mg/kg, po relative to control; format: functional, Cricetinae
Hamster [32] = test: Increase in ABCG5 gene expression in Bio F1B hamster intestine at 10 mg/kg, po; format: functional, Cricetinae
Hamster [33] = test: Hypolipidemic effect in Bio F1B hamster fed with high fat and cholesterol diet assessed as lipid-accumulation area in aortic arch at 10 mg/kg, po relative to control; format: functional, Cricetinae

CCCc1cc(C(O)(C(F)(F)F)C(F)(F)F)cc(CCC)c1OCCCCN1C(=O)NC(C)(c2ccc(OC(C)C)cc2)C1=O (centres undefined)
fold change (FC) (Hamster [1]): 1.5
Activity (Hamster [2]): 98%
concentration at 3 h [3]: 290 nM
Drug metabolism (Syrian golden hamster): metabolite_detected
Cp [4]: 528 ng/mL
concentration at 0.5 h [5]: 310 nM
concentration at 1 h [6]: 490 nM
Activity (Hamster [7]): 45%
Activity (Hamster [8]): 91%
fold change (FC) (Hamster [9]): 1.3
Activity (Hamster [10]): 84%
Cp [11]: 979 ng/mL
Activity (Hamster [12]): 112%
Activity (Hamster [13]): 145%
fold change (FC) (Hamster [14]): 0.8
fold change (FC) (Hamster [15]): 1
Cp [16]: 375 ng/mL
concentration at 4 h [17]: 290 nM
Cp [18]: 529 ng/mL
fold change (FC) (Hamster [19]): 1.3
Cp [20]: 409 ng/mL
Cp [21]: 560 ng/mL
Cp [22]: 52 ng/mL
concentration at 6 h [23]: 630 nM
fold change (FC) (Hamster [24]): 5.2
fold change (FC) (Hamster [25]): 1.3
Activity (Hamster [26]): 97%
fold change (FC) (Hamster [27]): 1.4
Activity (Hamster [28]): 96%
concentration at 10 h [29]: 110 nM
concentration at 8 h [30]: 420 nM
Activity (Hamster [31]): 87%
fold change (FC) (Hamster [32]): 1.2
Activity (Hamster [33]): 86%
